According to ChEMBL document CHEMBL4270555, “Synthesis and biological evaluation of magnolol derivatives as melatonergic receptor agonists with potential use in depression” (Eur J Med Chem, 2018):
Activity calls are given as the source filed them. No cut-off for these calls is given here.

Experiments:
[1] = target: Melatonin receptor type 1A (Homo sapiens, UniProt P48039); test: Agonist activity at human MT1 receptor expressed in HEK293 cells at 1 mM after 24 hrs by Fluo-8 dye-based calcium assay relative to control; format: functional, cell-based
Outline: (§1)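 Fluo-8 calcium assay in HEK293 cells stably expressing human MT1 or MT2, seeded 4×10^4/well and incubated 24 h. Compounds tested at 1.00 mM, agomelatine positive control at 3.33 µM; fluorescence at ex 485/em 525 nm. Agonism expressed as mean ± SD, n = 3.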

[2] = target: T1, Melatonin receptor type 1B (Homo sapiens) (UniProt P49286); test: Agonist activity at human MT2 receptor expressed in HEK293 cells at 1 mM after 24 hrs by Fluo-8 dye-based calcium assay relative to control; format: functional, cell-based; outline: as §1
T1 sequence (whole entry): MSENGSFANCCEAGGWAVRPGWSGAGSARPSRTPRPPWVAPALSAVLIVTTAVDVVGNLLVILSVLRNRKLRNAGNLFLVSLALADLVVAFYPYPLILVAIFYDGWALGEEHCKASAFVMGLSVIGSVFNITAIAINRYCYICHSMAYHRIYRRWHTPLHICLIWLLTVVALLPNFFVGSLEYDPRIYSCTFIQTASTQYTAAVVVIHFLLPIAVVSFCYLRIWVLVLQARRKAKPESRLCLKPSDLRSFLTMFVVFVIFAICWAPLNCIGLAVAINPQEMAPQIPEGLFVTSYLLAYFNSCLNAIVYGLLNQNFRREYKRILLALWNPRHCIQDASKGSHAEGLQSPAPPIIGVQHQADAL

[3] = Retention time of the compound by UPLC-IT-TOF-MS analysis; format: physicochemical
Outline: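 Retention on C18 column (100 × 2.1 mm, 1.8 µm) at 30 °C; mobile phase A 0.05% formic acid in water, B 0.05% formic acid in acetonitrile, 0.2 mL/min, linear 5–100% B over 0–18.0 min; IT-TOF-MS detection in positive and negative modes.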

[4] = Drug level in Sprague-Dawley rat urine treated with Magnolol-4'-O-beta-D-glucopyranoside at 100 mg/kg, po by UPLC-IT-TOF-MS analysis; format: ADME, organism-based; settings: in vivo
Outline: (§2)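 Rats (n = 6) housed in metabolic cages received 100.0 mg/kg orally; controls received 0.5% CMC-Na. Plasma, urine and faeces were collected and analyzed by LC-IT-TOF-MS on a C18 column at 30 °C. Gradient 5–100% acetonitrile with 0.05% formic acid over 18 min at 0.2 mL/min; positive and negative ion MS/MS.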

[5] = Drug level in Sprague-Dawley rat feces treated with Magnolol-4'-O-beta-D-glucopyranoside at 100 mg/kg, po by UPLC-IT-TOF-MS analysis; format: ADME, organism-based; settings: in vivo; outline: as §2
[6] = Drug level in Sprague-Dawley rat plasma treated with Magnolol-4'-O-beta-D-glucopyranoside at 100 mg/kg, po by UPLC-IT-TOF-MS analysis; format: ADME, organism-based; settings: in vivo; outline: as §2
[7] = target: T1, Melatonin receptor type 1B (Homo sapiens); test: Potency index, ratio of compound effect to magnolol effect for human MT2 receptor; format: functional
Mus musculus [8] = test: Antidepressant activity in Kunming mouse assessed as decrease in immobility time at 20 mg/kg, po by tail suspension test; format: functional, organism-based
Outline: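 Male Kunming mice (18–20 g), dosed orally and tested acoustically and visually isolated. Each was suspended 50 cm above a wooden box by tape placed about 1 cm from the tail tip for 6 min. Immobility (s) over the last 4 min was recorded automatically by video tracking; n = 10, mean ± SEM vs vehicle.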

Mus musculus [9] = test: Antidepressant activity in Kunming mouse assessed as decrease in immobility duration at 20 mg/kg, po by forced swim test; format: functional, organism-based
Outline: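 Male Kunming mice (18–20 g), group-housed at 22 ± 2 °C on a 12 h light/dark cycle, dosed orally. Each mouse was placed in a glass cylinder (25 cm high, 15 cm diameter) holding 10 cm of water at 25 ± 1 °C and made to swim for 6 min. Immobility over the last 4 min was scored automatically by video tracking; n = 10, mean ± SEM vs vehicle.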

Chain of Melatonin receptor type 1A (P48039 whole entry): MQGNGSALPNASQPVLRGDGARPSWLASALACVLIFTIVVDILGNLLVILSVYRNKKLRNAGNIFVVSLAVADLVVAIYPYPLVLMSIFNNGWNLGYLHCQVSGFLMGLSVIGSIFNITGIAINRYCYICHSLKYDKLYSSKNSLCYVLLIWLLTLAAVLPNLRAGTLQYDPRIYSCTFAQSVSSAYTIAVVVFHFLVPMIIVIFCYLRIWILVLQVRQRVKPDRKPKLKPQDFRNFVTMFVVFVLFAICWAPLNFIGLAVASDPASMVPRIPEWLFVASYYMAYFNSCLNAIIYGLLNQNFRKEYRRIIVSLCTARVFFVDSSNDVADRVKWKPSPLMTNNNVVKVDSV

SMILES	Activity [1] [%]	Activity [2] [%]	Retention_time [3] [min]	Drug metabolism [4]	other results
C=CCc1ccc(O)c(-c2cc(CC=C)ccc2OC(C)=O)c1	91.4	77.6	–	–	–
C=CCc1ccc(OC)c(-c2cc(CC=C)ccc2O[C@@H]2O[C@H](C(=O)O)[C@@H](O)[C@H](O)[C@H]2O)c1	–	–	12.4	Metabolite_Detected	–
C=CCc1ccc(OC(C)=O)c(-c2cc(CC=C)ccc2OC(C)=O)c1	-1.86	-2.52	–	–	–
C=CCc1ccc(OC(=O)c2ccccc2)c(-c2cc(CC=C)ccc2OC(=O)c2ccccc2)c1	-5.93	-1.72	–	–	–
C=CCc1ccc(O)c(-c2cc(CC=C)ccc2OC(=O)c2ccc(N)cc2)c1	-1.55	5.17	–	–	–
C=CC(O)c1ccc(O[C@@H]2O[C@H](CO)[C@@H](O)[C@H](O)[C@H]2O)c(-c2cc(CCC)ccc2OS(=O)(=O)O)c1 (some centres undefined)	–	–	6.91	–	Drug metabolism [5]: Metabolite_Detected
C=CC(O)c1ccc(O)c(-c2cc(CCC)ccc2OS(=O)(=O)O)c1 (centres undefined)	–	–	7.55	–	Drug metabolism [5]: Metabolite_Detected
Oc1ccc(CC2CO2)cc1-c1cc(CC2CO2)ccc1O (centres undefined)	2.18	-3.39	–	–	–
C=CC(=O)c1ccc(O[C@@H]2O[C@H](CO)[C@@H](O)[C@H](O)[C@H]2O)c(-c2cc(C(O)C=C)ccc2O)c1 (some centres undefined)	–	–	10.88	Metabolite_Detected	–
C=CCc1ccc(OC)c(-c2cc(CC=C)ccc2O[C@@H]2O[C@H](CO)[C@@H](O)[C@H](O)[C@H]2O)c1	–	–	11.32	Metabolite_Detected	Drug metabolism [5]: Metabolite_Detected; Drug metabolism [6]: Metabolite_Detected
C=CCc1ccc(OC(=O)CCCCl)c(-c2cc(CC=C)ccc2OC(=O)CCCCl)c1	8.14	2.11	–	–	–
C=CCc1ccc(OC(=O)/C=C/c2cccc(F)c2)c(-c2cc(CC=C)ccc2O[C@@H]2O[C@H](CO)[C@@H](O)[C@H](O)[C@H]2O)c1	5.3	-10.5	–	–	–
C=CCc1ccc(O)c(-c2cc(CC=C)ccc2O[C@@H]2O[C@H](CO)[C@@H](OC(C)=O)[C@H](OC(C)=O)[C@H]2O)c1	31	89	–	–	Ratio [7]: 3.5 to 4.5
C=CC(=O)c1ccc(O[C@@H]2O[C@H](C(=O)O)[C@@H](O)[C@H](O)[C@H]2O)c(-c2cc(C(O)C=C)ccc2O)c1 (some centres undefined)	–	–	9.47	Metabolite_Detected	–
C=CCc1ccc(OC(=O)C=C)c(-c2cc(CC=C)ccc2OC(=O)C=C)c1	0.04	4.57	–	–	–
C=CCc1ccc(O)c(-c2cc(CC=C)ccc2O[C@@H]2O[C@H](COC(C)=O)[C@@H](OC(C)=O)[C@H](OC(C)=O)[C@H]2O)c1	11	19.1	–	–	–
C=CCc1ccc(O)c(-c2cc(CC=C)ccc2OS(=O)(=O)O)c1	–	–	11.49	–	Drug metabolism [5]: Metabolite_Detected
C=CCc1ccc(O)c(-c2cc(C(O)C=C)ccc2O[C@@H]2O[C@H](CO)[C@@H](O)[C@H](O)[C@H]2O)c1 (some centres undefined)	–	–	9.15	Metabolite_Detected	–
C=CCc1ccc(O[C@@H]2O[C@H](CO)[C@@H](O)[C@H](O)[C@H]2O)c(-c2cc(C(O)C=C)ccc2O[C@@H]2O[C@H](C(=O)O)[C@@H](O)[C@H](O)[C@H]2O)c1 (some centres undefined)	–	–	7.79	Metabolite_Detected	Drug metabolism [5]: Metabolite_Detected
C=CCc1ccc(O)c(-c2cc(CC=C)ccc2O)c1 [MAGNOLOL]	40.2	20	14.33	Metabolite_Detected	Drug metabolism [5]: Metabolite_Detected
C=CCc1ccc(O)c(-c2cc(CC=C)ccc2O[C@@H]2O[C@H](COC(C)=O)[C@@H](OC(C)=O)[C@H](OC(C)=O)[C@H]2OC(C)=O)c1	-0.58	-2.09	–	–	–
CNCCC(Oc1ccc(C(F)(F)F)cc1)c1ccccc1 (centres undefined)	–	–	–	–	Activity (Mus musculus [8]): Active; Activity (Mus musculus [9]): Active

SMILES	Activity [1] [%]	Activity [2] [%]	Retention_time [3] [min]	Drug metabolism [4]	other results
C=CCc1ccc(OC(=O)/C=C/c2ccccc2)c(-c2cc(CC=C)ccc2O[C@@H]2O[C@H](CO)[C@@H](O)[C@H](O)[C@H]2O)c1	50.3	-10.1	–	–	–
C=CC(O)c1ccc(O)c(-c2cc(C(O)C=C)ccc2O)c1 (centres undefined)	–	–	11.06	Metabolite_Detected	Drug metabolism [5]: Metabolite_Detected
C=CCc1ccc(O[C@@H]2O[C@H](CO)[C@@H](O)[C@H](O)[C@H]2O)c(-c2cc(CC=C)ccc2OS(=O)(=O)O)c1	–	–	8.17	–	Drug metabolism [5]: Metabolite_Detected
C=CCc1ccc(O)c(-c2cc(CC=C)ccc2OC(=O)CCCCl)c1	32	69.7	–	–	Ratio [7]: 3.5 to 4.5
C=CCc1ccc(OS(=O)(=O)O)c(-c2cc(C(O)C=C)ccc2O[C@@H]2O[C@H](CO)[C@@H](O)[C@H](O)[C@H]2O)c1 (some centres undefined)	–	–	9.24	–	Drug metabolism [5]: Metabolite_Detected
C=CCc1ccc(O)c(-c2cc(CC=C)ccc2OC(=O)CCCl)c1	21	30.1	–	–	–
C=CCc1ccc(O)c(-c2cc(CC=C)ccc2OC(=O)/C=C/c2ccccc2)c1	56.8	25.6	–	–	–
C=CCc1ccc(O)c(-c2cc(CC3CO3)ccc2O)c1 (centres undefined)	53.8	-3.08	–	–	–
C=CCc1ccc(OC(=O)/C=C/c2ccccc2)c(-c2cc(CC=C)ccc2OC(=O)/C=C/c2ccccc2)c1	28.3	3.34	–	–	–
COc1ccc2cccc(CCNC(C)=O)c2c1	–	–	–	–	Activity (Mus musculus [8]): Active
C=CC(O)c1ccc(O[C@@H]2O[C@H](CO)[C@@H](O)[C@H](O)[C@H]2O)c(-c2cc(C(O)CC)ccc2OS(=O)(=O)O)c1 (some centres undefined)	–	–	7.39	Metabolite_Detected	–
C=CCc1ccc(OC(=O)c2ccccc2)c(-c2cc(CC=C)ccc2O[C@@H]2O[C@H](CO)[C@@H](O)[C@H](O)[C@H]2O)c1	13.2	-5.71	–	–	–
C=CCc1ccc(O[C@@H]2O[C@H](COC(C)=O)[C@@H](OC(C)=O)[C@H](OC(C)=O)[C@H]2OC(C)=O)c(-c2cc(CC=C)ccc2O[C@@H]2O[C@H](COC(C)=O)[C@@H](OC(C)=O)[C@H](OC(C)=O)[C@H]2OC(C)=O)c1	7.09	0.04	–	–	–
C=CCc1ccc(O)c(-c2cc(C(=O)C=C)ccc2O[C@@H]2O[C@H](CO)[C@@H](O)[C@H](O)[C@H]2O)c1	–	–	10.59	Metabolite_Detected	–
C=CC(=O)c1ccc(O)c(-c2cc(C(=O)CC)ccc2OS(=O)(=O)O)c1	–	–	9.05	Metabolite_Detected	–
C=CCc1ccc(O)c(-c2cc(CC=C)ccc2OC(=O)C=C)c1	1.31	2.93	–	–	–
C=CC(O)c1ccc(O[C@@H]2O[C@H](C(=O)O)[C@@H](O)[C@H](O)[C@H]2O)c(-c2cc(C(O)CC)ccc2O[C@@H]2O[C@H](CO)[C@@H](O)[C@H](O)[C@H]2O)c1 (some centres undefined)	–	–	6.75	Metabolite_Detected	Drug metabolism [5]: Metabolite_Detected
C=CC(O)c1ccc(O[C@@H]2O[C@H](C(=O)O)[C@@H](O)[C@H](O)[C@H]2O)c(-c2cc(CC(C)O)ccc2OC)c1 (some centres undefined)	–	–	8.7	Metabolite_Detected	–
C=CCc1ccc(O[C@@H]2O[C@H](CO)[C@@H](O)[C@H](O)[C@H]2O)c(-c2cc(CC=C)ccc2O[C@@H]2O[C@H](CO)[C@@H](O)[C@H](O)[C@H]2O)c1	2.97	10.8	10.63	Metabolite_Detected	Drug metabolism [5]: Metabolite_Detected
C=CCc1ccc(O)c(-c2cc(CC=C)ccc2OC(=O)c2ccccc2)c1	-6.5	-0.04	–	–	–
C=CCc1ccc(O[C@@H]2O[C@H](C(=O)O)[C@@H](O)[C@H](O)[C@H]2O)c(-c2cc(CC=C)ccc2O[C@@H]2O[C@H](CO)[C@@H](O)[C@H](O)[C@H]2O)c1	–	–	9.94	Metabolite_Detected	Drug metabolism [5]: Metabolite_Detected
